Reference: ChEMBL document CHEMBL3244283, “Synthesis and biological activity of potential antimetabolites” (1977)
≈ marks a conversion by molar mass, not a printed value. Calls of active or inactive are those of the source. The calls are words filed in the database; no cut-off is given here.

Legend:
[1] = Cytotoxicity against human NCI-[…] cells assessed as growth inhibition; type: functional
How it was run: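 Run through the NCI routine preliminary in vitro cell-culture screen (9KB system) on human epidermoid carcinoma of the nasopharynx. ED50 is the concentration giving 50% growth inhibition relative to untreated controls.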

L1210 = experiment: Antitumor activity against mouse L1210 cells allografted in BDF1 mouse; type: functional, cell-based
How it was run: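 Run through the NCI routine preliminary in vivo screen (2LE system). L1210 lymphoid leukemia was carried in BDF1 host mice.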

Escherichia coli [2] = experiment: Inhibition of Escherichia coli aspartate transcarbamylase assessed as interaction between aspartate and carbamyl phosphate at 66 mM relative to control
How it was run: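 E. coli aspartate transcarbamylase (0.1 per ml) catalysed the reaction of 5 mM aspartate with 4 mM carbamyl phosphate. Test agent was present at 66 mM, and phosphate at the same concentration served as a comparison. Enzyme activity was read colorimetrically. Inhibition is expressed as a percentage relative to the uninhibited reaction.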

Escherichia coli [3] = experiment: Irreversible inhibition of Escherichia coli aspartate transcarbamylase in presence of aspartate
Escherichia coli [4] = experiment: Irreversible inhibition of Escherichia coli aspartate transcarbamylase in absence of aspartate

Compound	ED50 [1]	Activity (L1210)	inhibition (Escherichia coli [2])	inhibition (Escherichia coli [3])	inhibition (Escherichia coli [4])
NC(Cc1ccc(O)cc1)C(=O)CCl (stereo not drawn)	2.1 µg/mL (≈ 9.83 µM)	inactive			
NC(Cc1ccccc1)C(=O)CCl (stereo not drawn)	4 µg/mL (≈ 20.2 µM)	inactive			
O=C(CCl)NP(=O)([O-])[O-].[Li+].[Li+]	2.5 µg/mL	inactive	60%	inactive	inactive
CC(C)CC(N)C(=O)CCl (stereo not drawn)	7.6 µg/mL (≈ 46.4 µM)	inactive			
NCCCCC(N)C(=O)CCl (stereo not drawn)	2.7 µg/mL (≈ 15.1 µM)	inactive			
